Assay results published in ChEMBL document CHEMBL4368914, “Tricyclic Indazoles-A Novel Class of Selective Estrogen Receptor Degrader Antagonists” (J Med Chem, 2019).

Test system: not listed separately
Assay: Fraction unbound in Alderley Park Han Wistar rat plasma by equilibrium dialysis
Format: ADME, cell-free
Settings: not given
Outline: (§1)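 Equilibrium dialysis from DMSO stock in 10% plasma, either Alderley Park Han Wistar rat plasma or human plasma.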

Row | fraction unbound | SMILES
1 | 0.046 | COc1cc(/C=C/C(=O)O)ccc1[C@@H]1c2ccc3[nH]ncc3c2C[C@@H](C)N1CC(C)(C)F
2 | 0.015 | C[C@@H]1Cc2c(ccc3[nH]ncc23)[C@@H](c2ccc(/C=C/C(=O)O)cc2)N1CC(C)(C)F
3 | 0.0076 | C[C@@H]1Cc2c(ccc3[nH]ncc23)[C@@](C)(c2c(F)cc(/C=C/C(=O)O)cc2F)N1CC(C)(F)F
4 | 0.066 | CC(C)CN1[C@H](c2ccc(/C=C/C(=O)O)cc2)c2ccc3[nH]ncc3c2CC1(C)C

Biological target: T1, Estrogen receptor (Homo sapiens, UniProt P03372)
T1 sequence (P03372 whole entry): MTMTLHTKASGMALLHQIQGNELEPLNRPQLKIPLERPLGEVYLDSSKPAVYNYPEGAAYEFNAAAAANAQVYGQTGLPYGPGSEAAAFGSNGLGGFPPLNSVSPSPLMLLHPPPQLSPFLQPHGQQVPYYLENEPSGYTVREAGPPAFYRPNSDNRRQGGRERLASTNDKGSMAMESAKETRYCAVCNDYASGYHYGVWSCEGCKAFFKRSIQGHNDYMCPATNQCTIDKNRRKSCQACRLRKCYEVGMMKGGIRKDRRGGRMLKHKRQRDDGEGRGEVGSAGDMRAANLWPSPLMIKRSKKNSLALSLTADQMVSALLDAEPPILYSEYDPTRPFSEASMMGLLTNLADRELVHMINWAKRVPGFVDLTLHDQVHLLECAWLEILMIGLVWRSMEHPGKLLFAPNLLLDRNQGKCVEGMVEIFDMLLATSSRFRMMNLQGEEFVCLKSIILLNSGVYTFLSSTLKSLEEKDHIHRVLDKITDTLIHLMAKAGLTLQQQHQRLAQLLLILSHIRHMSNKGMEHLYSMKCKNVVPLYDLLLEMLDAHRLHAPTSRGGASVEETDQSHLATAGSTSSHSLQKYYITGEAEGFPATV
Assay: Binding affinity to recombinant human GST-tagged ERalpha LBD expressed in baculovirus-infected insect cells by lantha screen assay
Settings: not given

Row | IC50 [nM] | SMILES
5 | 1.58 | COc1cc(/C=C/C(=O)O)ccc1[C@@H]1c2ccc3[nH]ncc3c2C[C@@H](C)N1CC(C)(C)F
6 | 1.58 | C[C@@H]1Cc2c(ccc3[nH]ncc23)[C@@H](c2ccc(/C=C/C(=O)O)cc2)N1CC(C)(C)F
7 | 0.316 | C[C@@H]1Cc2c(ccc3[nH]ncc23)[C@@](C)(c2c(F)cc(/C=C/C(=O)O)cc2F)N1CC(C)(F)F
8 | 20 | CC(C)CN1[C@H](c2ccc(/C=C/C(=O)O)cc2)c2ccc3[nH]ncc3c2CC1(C)C

Test system: not listed separately
Assay: Lipophilicity, log D of the compound at pH 7.4 by shake flask method
Format: physicochemical
Settings: buffer
Outline: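 Shake-flask measurement of logD at pH 7.4.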

Row | logD | SMILES
9 | 2.2 | COc1cc(/C=C/C(=O)O)ccc1[C@@H]1c2ccc3[nH]ncc3c2C[C@@H](C)N1CC(C)(C)F
10 | 2.9 | C[C@@H]1Cc2c(ccc3[nH]ncc23)[C@@H](c2ccc(/C=C/C(=O)O)cc2)N1CC(C)(C)F
11 | 3 | C[C@@H]1Cc2c(ccc3[nH]ncc23)[C@@](C)(c2c(F)cc(/C=C/C(=O)O)cc2F)N1CC(C)(F)F
12 | 2 | CC(C)CN1[C@H](c2ccc(/C=C/C(=O)O)cc2)c2ccc3[nH]ncc3c2CC1(C)C

Test system: not listed separately
Assay: Glutathione reactivity in human liver microsomes assessed as GSH trapping ratio of compound to clozapine
Format: ADME, Microsome
Settings: not given
Outline: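 Glutathione trapping in human liver microsomes, expressed as a ratio to clozapine.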

Row | Ratio | SMILES
13 | < 0.04 | COc1cc(/C=C/C(=O)O)ccc1[C@@H]1c2ccc3[nH]ncc3c2C[C@@H](C)N1CC(C)(C)F
14 | < 0.04 | CC(C)CN1[C@H](c2ccc(/C=C/C(=O)O)cc2)c2ccc3[nH]ncc3c2CC1(C)C

Test system: not listed separately
Assay: Intrinsic clearance in rat hepatocytes assessed per million cells
Format: ADME, cell-based, Hepatocyte
Settings: read-out: CLH
Outline: (§2)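 Rate of metabolism (µl/min/10⁶ cells) measured from DMSO stock in isolated hepatocytes diluted to 1x10⁶ cells/mL.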

Row | hepatocyte CLint [µL/min/1e6 cells] | SMILES
15 | 17 | COc1cc(/C=C/C(=O)O)ccc1[C@@H]1c2ccc3[nH]ncc3c2C[C@@H](C)N1CC(C)(C)F
16 | 8 | C[C@@H]1Cc2c(ccc3[nH]ncc23)[C@@H](c2ccc(/C=C/C(=O)O)cc2)N1CC(C)(C)F
17 | 20 | C[C@@H]1Cc2c(ccc3[nH]ncc23)[C@@](C)(c2c(F)cc(/C=C/C(=O)O)cc2F)N1CC(C)(F)F
18 | 6 | CC(C)CN1[C@H](c2ccc(/C=C/C(=O)O)cc2)c2ccc3[nH]ncc3c2CC1(C)C

Biological target: T1, Estrogen receptor
Assay: Induction of ERalpha degradation in human MCF7 cells after 18 to 24 hrs by in multiplexed cell assay
Format: cell-based
Settings: not given
Outline: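 MCF-7 cells were kept at 37 °C, 5% CO₂ in phenol red-free RPMI1640 with 5% charcoal-stripped FCS and 2 mmol/L glutamine. Compounds came from 10 mmol/L DMSO stocks.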

Row | IC50 [nM] | SMILES
19 | 0.631 | COc1cc(/C=C/C(=O)O)ccc1[C@@H]1c2ccc3[nH]ncc3c2C[C@@H](C)N1CC(C)(C)F
20 | 0.316 | C[C@@H]1Cc2c(ccc3[nH]ncc23)[C@@H](c2ccc(/C=C/C(=O)O)cc2)N1CC(C)(C)F
21 | 0.794 | C[C@@H]1Cc2c(ccc3[nH]ncc23)[C@@](C)(c2c(F)cc(/C=C/C(=O)O)cc2F)N1CC(C)(F)F
22 | 1.58 | CC(C)CN1[C@H](c2ccc(/C=C/C(=O)O)cc2)c2ccc3[nH]ncc3c2CC1(C)C

Test system: not listed separately
Assay: Intrinsic clearance in human hepatocytes assessed per million cells
Format: ADME, cell-based, Hepatocyte
Settings: read-out: CLH
Outline: as §2

Row | hepatocyte CLint [µL/min/1e6 cells] | SMILES
23 | 6 | COc1cc(/C=C/C(=O)O)ccc1[C@@H]1c2ccc3[nH]ncc3c2C[C@@H](C)N1CC(C)(C)F
24 | 78 | C[C@@H]1Cc2c(ccc3[nH]ncc23)[C@@H](c2ccc(/C=C/C(=O)O)cc2)N1CC(C)(C)F
25 | 6 | C[C@@H]1Cc2c(ccc3[nH]ncc23)[C@@](C)(c2c(F)cc(/C=C/C(=O)O)cc2F)N1CC(C)(F)F
26 | 93 | CC(C)CN1[C@H](c2ccc(/C=C/C(=O)O)cc2)c2ccc3[nH]ncc3c2CC1(C)C

Test system: not listed separately
Assay: Fraction unbound in 10% human plasma by equilibrium dialysis
Format: ADME, cell-free
Settings: 10% plasma
Outline: as §1

Row | fraction unbound | SMILES
27 | 0.0098 | COc1cc(/C=C/C(=O)O)ccc1[C@@H]1c2ccc3[nH]ncc3c2C[C@@H](C)N1CC(C)(C)F
28 | 0.0087 | C[C@@H]1Cc2c(ccc3[nH]ncc23)[C@@H](c2ccc(/C=C/C(=O)O)cc2)N1CC(C)(C)F
29 | 0.0027 | C[C@@H]1Cc2c(ccc3[nH]ncc23)[C@@](C)(c2c(F)cc(/C=C/C(=O)O)cc2F)N1CC(C)(F)F
30 | 0.036 | CC(C)CN1[C@H](c2ccc(/C=C/C(=O)O)cc2)c2ccc3[nH]ncc3c2CC1(C)C
